Tests used:
[1] = Cytotoxicity against human dermal fibroblasts expressing GCase N370S/N370S mutant at 5 uM after 6 days; format: cell-based; details: fibroblast, 144 h
Outline: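 Fibroblasts of the stated genotype were seeded at 5000 cells/well. After 1 day they were switched to OPTI-MEM with 5% FBS and treated 6 days with compound. Viability was read by CellTiter-Glo luminescence on a parallel plate.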

Plasma = assay: Half life in C57BL/6 mouse plasma at 50 mg/kg, ip; format: ADME, organism-based; set-up: dose 50 mg/kg, route intraperitoneal; details: in vivo
Outline: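 Male C57BL/6 mice, 18−26 g, given a single ip dose of 50 mpk in 20% PEG 400 + 80% (20% HP-β-CD). Plasma, brain and liver were sampled, and brain and liver were homogenized in 3 volumes of PBS pH 7.4 (dilution factor 4). Analysis was by LC−MS/MS. Mean profiles N = 3.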

Caco-2 = assay: Apparent permeability of the compound from basal to apical side of human Caco2 cells after 2 hrs; format: ADME, cell-based; details: caco-2, 2 h
Outline: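 Caco-2 monolayers were grown 3 weeks, with integrity checked by Lucifer yellow. Compound was added apically (pH 6.5 HBSS/HEPES/glucose buffer) or basolaterally (pH 7.4) and incubated 2 h. Transfer was quantified by LC−MS/MS and expressed as P_app. Efflux ratio is P_app B→A over A→B.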

t1/2 (Plasma): 19.3 h | Papp (Caco-2): 2 ×10⁻⁶ cm/s
Structure (SMILES): C#Cc1ccc(NC(=O)c2cnn3c(C)cc(C)nc23)cc1
Activity [1]: Non-toxic

Source: ChEMBL document CHEMBL2169863, “Discovery, structure-activity relationship, and biological evaluation of noninhibitory small molecule chaperones of glucocerebrosidase” (J Med Chem, 2012)
